Test results reported in PMC2646813 (Journal of biomolecular screening, 2008).
Where a name gives a salt, the structure may show the parent alone. Read-outs that look alike come from different tables or passages of the source.

What was measured:
[1] = target: T1, PPARα (Mus musculus, UniProt P23204); assay: Transactivation assay, acyl-CoA oxidase reporter; format: cell-based; conditions: for Increase of PPARα transactivation (percentage change from no-compound control): basal, absence of glucose (Fig. 2C open bars); for Effect on clofibrate-induced PPARα transactivation: absence of glucose (Fig. 2D open bars)
T1 sequence (P23204 1-468): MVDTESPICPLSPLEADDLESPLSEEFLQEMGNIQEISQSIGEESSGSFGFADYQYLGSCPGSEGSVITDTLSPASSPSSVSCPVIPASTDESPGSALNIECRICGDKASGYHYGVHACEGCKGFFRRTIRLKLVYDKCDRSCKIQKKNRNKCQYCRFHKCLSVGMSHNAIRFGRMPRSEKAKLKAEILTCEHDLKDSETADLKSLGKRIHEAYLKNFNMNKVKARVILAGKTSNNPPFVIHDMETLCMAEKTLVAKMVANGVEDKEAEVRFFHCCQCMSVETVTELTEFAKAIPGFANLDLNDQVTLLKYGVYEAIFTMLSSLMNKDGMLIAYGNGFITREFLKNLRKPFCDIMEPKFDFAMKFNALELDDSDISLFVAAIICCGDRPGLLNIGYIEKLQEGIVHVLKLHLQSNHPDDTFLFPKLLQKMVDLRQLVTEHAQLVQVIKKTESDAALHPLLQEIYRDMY
Method in brief: (§1)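 COS-7 cells in 24-well plates transfected with 0.4 μg full-length pSG5-PPARα, alone or with pSG5-mRXRα; 0.4 μg PPRE3-TK-LUC reporter; 0.04 μg pRL-CMV. Then serum-free, glucose-free DMEM for 2 h. Compound (10 μM) added at 0 or 20 mM glucose, ±10 μM clofibrate, for 24 h. Firefly luciferase normalized to Renilla. Results given as percentage of clofibrate-induced PPARα activity, or percentage change from no-compound control; mean ± SEM, n = 3.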

[2] = target: T2, PPARαΔAB (Mus musculus, UniProt P23204); format: binding, murine
T2 sequence (P23204 101-468 limits assumed): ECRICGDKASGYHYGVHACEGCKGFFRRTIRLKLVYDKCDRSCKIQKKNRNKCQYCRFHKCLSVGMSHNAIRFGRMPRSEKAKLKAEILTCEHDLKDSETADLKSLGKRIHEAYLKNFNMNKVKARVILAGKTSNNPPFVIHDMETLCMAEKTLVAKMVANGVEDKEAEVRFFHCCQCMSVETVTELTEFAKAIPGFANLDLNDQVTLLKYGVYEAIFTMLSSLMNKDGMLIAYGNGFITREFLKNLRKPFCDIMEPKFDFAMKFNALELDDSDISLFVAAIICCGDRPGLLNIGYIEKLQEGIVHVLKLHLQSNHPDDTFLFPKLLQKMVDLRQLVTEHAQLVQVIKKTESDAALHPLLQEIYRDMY
Method in brief: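 Intrinsic aromatic fluorescence quenching. 0.1 μM murine PPARαΔAB in 20 mM glucose in PBS titrated with test compound. Excitation 280 nm, emission 300–380 nm. Corrected for buffer, compound fluorescence and solvent. Kd calculated from maximal intensities, with double-reciprocal plots. Mean ± SEM, n = 3–4.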

[3] = target: T3, PPARα-RXRα heterodimers (Mus musculus, UniProt P23204); assay: Transactivation assay, acyl-CoA oxidase reporter; format: cell-based
T3 sequence (P23204 1-468): T1 sequence (P23204 1-468)
T3 sequence (P28700 1-467 partner): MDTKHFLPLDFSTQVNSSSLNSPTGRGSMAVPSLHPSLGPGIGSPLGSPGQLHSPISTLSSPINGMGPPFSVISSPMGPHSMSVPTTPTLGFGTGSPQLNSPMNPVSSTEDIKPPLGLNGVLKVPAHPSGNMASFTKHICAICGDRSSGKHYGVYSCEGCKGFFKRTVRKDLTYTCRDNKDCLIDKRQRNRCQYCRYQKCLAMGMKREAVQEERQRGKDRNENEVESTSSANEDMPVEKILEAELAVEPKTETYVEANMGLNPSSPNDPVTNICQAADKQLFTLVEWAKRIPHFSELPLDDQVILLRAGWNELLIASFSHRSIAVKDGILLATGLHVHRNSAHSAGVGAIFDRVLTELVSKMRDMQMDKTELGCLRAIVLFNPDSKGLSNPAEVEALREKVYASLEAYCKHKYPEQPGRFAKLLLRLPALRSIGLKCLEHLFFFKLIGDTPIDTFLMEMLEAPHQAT
Method in brief: as §1

[4] = target: T2, PPARαΔAB; assay: Primary drug-screening assay: restoration of BODIPY-C16-CoA; format: binding, murine; conditions: 20 mM glucose; for Recovery (ability to restore acyl-CoA binding): compound 1.25 μM, 10 nM BODIPY-C16-CoA, 200 nM PPARαΔAB
[5] = target: T2, PPARαΔAB; assay: Circular dichroism, PPARα secondary structure; parameters: species or system murine; conditions: 20 mM glucose, 0.8 μM PPARαΔAB; mean ± SEM (n = 4)
Method in brief: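 Murine PPARαΔAB (N-terminal truncation), expressed in E. coli BL21(DE3)pLysS and purified, at 0.8 μM with 0 or 20 mM glucose. Ten CD scans averaged per spectrum. Secondary structure fractions estimated by SELCON3, CDSSTR and CONTIN/LL. Mean ± SEM, n = 4; Student's t-test.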

[6] = target: T2, PPARαΔAB; assay: PPARα binding assays to BODIPY-C16 fatty acid or fatty acyl-CoA; parameters: species or system murine; conditions: high glucose (20 mM)
Method in brief: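 50 nM BODIPY-C16 or BODIPY-C16-CoA prebound to 100 nM murine PPARαΔAB, then titrated with glucose. Excitation 460 nm, emission 490–540 nm. Background-corrected maximal intensities expressed as percentage change in binding versus the no-glucose control.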

[7] = read-out: Kd (binding affinity of PPARα for each compound), 0.1 μM PPARαΔAB in 20 mM glucose in PBS, mean ± SEM (n = 3–4)
[8] = compound 10 μM, 10 μM clofibrate, 20 mM glucose (Fig. 2F)
[9] = compound 10 μM, 10 μM clofibrate

| Compound | Effect on clofibrate-induced PPARα-RXRα activity [3, 8] | Recovery (ability to restore acyl-CoA binding) [4] | Kd [2] | other results |
| --- | --- | --- | --- | --- |
| CN=C(N)NCCC[C@H](N)C(=O)O.Cl [Targinine hydrochloride, reference compound] | significantly decreased | 67.5% |  | Increase of PPARα transactivation (percentage change from no-compound control) ([1]; compound 10 μM): ≥ 50%; Kd [2, 7]: 33.5 ± 3.5 nM |
| O=C1NS(=O)(=O)c2ccccc21 [Saccharin] |  | 81.3% | 22.5 ± 2 nM | Effect on clofibrate-induced PPARα transactivation [1, 9]: significant increases |
| NCCCC(=O)O [g-aminobutyric acid] |  | 85.5% |  | Kd [2, 7]: 29.5 ± 4.1 nM |
| NC(=O)c1cnccn1 [Pyrazinamide] | significantly decreased | 68.6% | 28.4 ± 2.3 nM |  |
| Cc1ccc(C(=O)c2ccc(CC(=O)O)n2C)cc1 [Tolmetin sodium, reference compound] | significantly decreased | 97.1% | 35.1 ± 3.7 nM | Increase of PPARα transactivation (percentage change from no-compound control) ([1]; compound 10 μM): ≥ 50% |
| NC(=O)c1ccccc1O [Salicylamide] |  | 83.1% | 25.8 ± 6 nM |  |
| COc1cccc(OC)c1C(=O)N[C@@H]1C(=O)N2[C@@H]1SC(C)(C)[C@@H]2C(=O)O [methicillin sodium] |  |  |  | Direct binding to PPARα (change of intrinsic fluorescence) ([2]; 20 mM glucose): no binding |
| CC(=O)O[C@@H]1C[C@H]2C(C)(C)C(=O)C=C[C@]2(C)[C@H]2CC[C@@]3(C)[C@H](c4ccoc4)OC(=O)[C@H]4O[C@]43[C@@]21C [Gedunin] | significantly decreased | 62.3% | 21.9 ± 1.8 nM | Effect on clofibrate-induced PPARα transactivation [1, 9]: decreases; Effect on basal PPARα activity ([1]; compound 10 μM, with or without glucose (Fig. 2C)): significantly reduced; Effect on clofibrate-induced PPARα-RXRα activity ([3]; compound 10 μM, 10 μM clofibrate, absence of glucose (Fig. 2F)): significantly affected activity; Effect on basal PPARα-RXRα heterodimer activity ([3]; compound 10 μM, with or without glucose (Fig. 2E)): decreased activity |
| CC(=O)N[C@@H]1[C@@H](O)[C@H](O)[C@@H](CO)O[C@@H]1O [Acetylglucosamine] |  | 63.8% |  | Increase of PPARα transactivation (percentage change from no-compound control) ([1]; compound 10 μM): ≥ 50%; Kd [2, 7]: 33.3 ± 3 nM |
| CCCC1O[C@@H]2C[C@H]3[C@@H]4CCC5=CC(=O)C=C[C@]5(C)[C@H]4[C@@H](O)C[C@]3(C)[C@]2(C(=O)CO)O1 (stereo partly drawn) [Budesonide] | significantly decreased | 82.0% | 26.3 ± 3.2 nM |  |
| c1ccc(CC2=NCCN2)cc1 [Tolazoline hydrochloride] |  | 73.9% | 31.4 ± 3.6 nM |  |
| OC[C@H]1OC(O)[C@H](O)[C@@H](O)[C@@H]1O (stereo partly drawn) [glucose] |  |  |  | Increase of transactivation by glucose over clofibrate alone ([1]; 10 μM clofibrate, 20 mM glucose, PPARα alone (Fig. 2B)): 3- to 4 fold; Effect of glucose on basal transactivation ([1]; 20 mM glucose, no other ligand, PPARα alone (Fig. 2A)): no significant effect; Turns [5]: 20.2 ± 0.7%; Unordered [5]: 30.7 ± 0.8 %; α-Helices Distorted, Hd [5]: 10.8 ± 0.3 %; α-Helices Regular, Hr [5]: 14.3 ± 0.3 %; β-Sheets Distorted, Sd [5]: 8.8 ± 0.5 %; β-Sheets Regular, Sr [5]: 14.4 ± 1.2 %; Increase of transactivation by glucose over clofibrate alone ([3]; 10 μM clofibrate, 20 mM glucose, PPARα-RXRα heterodimers (Fig. 2B)): 3- to 4 fold; Effect of glucose on basal transactivation ([3]; 20 mM glucose, no other ligand (Fig. 2A)): increased activity; Decrease in BODIPY-C16-CoA fluorescence intensity ([4]; plate assay controls): ~ 30%; Effect of glucose on BODIPY-C16 (fatty acid) binding to PPARα ([6]; 50 nM BODIPY-C16, 100 nM PPARαΔAB (Fig. 1D)): not affected; Effect of glucose on BODIPY-C16-CoA binding to PPARα ([6]; 50 nM BODIPY-C16-CoA, 100 nM PPARαΔAB (Fig. 1C, 1D)): significantly decreased |
| CCOC(=O)[C@H](CCc1ccccc1)N[C@@H](C)C(=O)N1CCC[C@H]1C(=O)O [Enalapril maleate] |  | 64.7% | 26.3 ± 2.8 nM |  |
| CN1[C@@H]2CC[C@H]1C[C@@H](OC(=O)[C@H](CO)c1ccccc1)C2 [Hyoscyamine] |  | 86.4% | 14.8 ± 2.8 nM |  |
